Experimental data: ChEMBL document CHEMBL5329167, “Design, synthesis and evaluation of halogenated phenazine antibacterial prodrugs targeting nitroreductase enzymes for activation” (RSC Med Chem, 2023)
≈ marks a conversion by molar mass, not a printed value. Calls of active or inactive are those of the source. The rule behind the calls is not given here.

Tests used:
Staphylococcus aureus [1] = test: Antibacterial activity against methicillin-resistant Staphylococcus aureus 1707 assessed as zone of inhibition at 10 mM incubated for 16 hrs by agar diffusion assay; format: functional
Procedure, shortened: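 Modified Kirby-Bauer disk diffusion. 100 µL MRSA 1707 inoculum (OD₆₀₀ 0.7, ~10⁸ CFU) spread on LB agar and left 30 min. 10 µL of 10 mM DMSO compound solution then pipetted onto the plate. Incubation 16 h at 37 °C; zone of inhibition area (cm²) measured. Three independent experiments.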

[2] = Metal chelating activity assessed as formation of phenazine-iron complex measured for 1 to 60 mins by UV-vis spectroscopy; conditions: time 1-60 min
Procedure, shortened: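 Compound from a 10 mM DMSO stock diluted in DMSO in a cuvette, alone or with ammonium iron(II) sulfate hexahydrate (10 mM aqueous stock). Spectra of the compound-only cuvette and the iron-containing cuvette are compared by UV-vis spectrometry to judge phenazine–iron(II) complex formation.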

[3] = test system: Staphylococcus epidermidis; test: Antibacterial activity against methicillin-resistant Staphylococcus epidermidis 35984 assessed as bacterial growth inhibition incubated for 16 hrs by CLSI based broth microdilution method; format: functional
Procedure, shortened: (§1)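 Broth microdilution per CLSI in LB, eleven two-fold serial dilutions spanning 0.10 to 100 µM. Inoculum ~10⁵ cells/well from fresh log-phase culture (OD₆₀₀ 0.6–0.8). MIC taken as lowest concentration preventing growth after 16 h at 37 °C, read by OD₆₀₀ turbidity. DMSO vehicle control, top 0.5% v/v. At least three independent experiments.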

Staphylococcus aureus [4] = test: Antibacterial activity against methicillin-resistant Staphylococcus aureus 1707 assessed as bacterial growth inhibition incubated for 16 hrs by CLSI based broth microdilution method; format: functional; procedure, shortened: as §1
[5] = Cytotoxicity against HEK293 cells incubated for 48 hrs by MTT assay; format: toxicity, cell-based; conditions: human
Procedure, shortened: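 HEK-293 cells (10⁴/well) in DMEM with 10% FBS, penicillin/streptomycin, settled overnight at 37 °C, 5% CO₂. Medium replaced with compound at 0.10–100 µM (2-fold steps); DMSO as negative control. After 48 h at 37 °C, MTT (5 mg/mL stock) added for 3 h. Formazan dissolved in DMSO, OD read at 570 nm. Eight replicates per treatment.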

Staphylococcus aureus [6] = test: Antibacterial activity against methicillin-resistant Staphylococcus aureus BAA-1707 assessed as bacterial growth inhibition incubated for 16 hrs by CLSI based broth microdilution method; format: functional; procedure, shortened: as §1
Enterococcus = test: Antibacterial activity against vancomycin-resistant Enterococcus 700221 assessed as bacterial growth inhibition incubated for 16 hrs by CLSI based broth microdilution method; format: functional
Procedure, shortened: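 Growth scored by OD₆₀₀ turbidity after 16 h at 37 °C; MIC is the lowest concentration preventing growth. DMSO vehicle control up to 0.5% v/v. Three or more independent experiments.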

Streptococcus pneumoniae = test: Antibacterial activity against Streptococcus pneumoniae 6303 assessed as bacterial growth inhibition incubated for 16 hrs by CLSI based broth microdilution method; format: functional
Procedure, shortened: (§2)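 CLSI broth microdilution in LB: eleven 2-fold serial dilutions, 0.10–100 µM. DMSO vehicle/negative control diluted from 0.5% v/v. Wells seeded with ~10⁵ cells from log-phase culture (OD₆₀₀ 0.6–0.8), held 16 h at 37 °C. MIC taken as the lowest concentration preventing growth by OD₆₀₀ turbidity. Minimum three independent experiments.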

[7] = Hemolytic activity against red blood cells (unknown origin) at 200 uM; format: toxicity, cell-based, Erythrocyte; conditions: read-out: Activity
Staphylococcus aureus [8] = test: Antibacterial activity against methicillin-resistant Staphylococcus aureus BAA-44 assessed as bacterial growth inhibition incubated for 16 hrs by CLSI based broth microdilution method; format: functional; procedure, shortened: as §1
Enterococcus faecalis = test: Antibacterial activity against Enterococcus faecalis OG1RF assessed as bacterial growth inhibition incubated for 16 hrs by CLSI based broth microdilution method; format: functional
Procedure, shortened: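 Broth microdilution per CLSI in brain-heart infusion: eleven 2-fold dilutions spanning 0.10–100 µM, with DMSO vehicle/negative control topping at 0.5% v/v. Inoculum ~10⁵ cells/well from log-phase culture (OD₆₀₀ 0.6–0.8). 37 °C, 16 h. MIC is the lowest concentration preventing growth, read as OD₆₀₀ turbidity. At least three independent experiments.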

[9] = test system: Staphylococcus epidermidis; test: Antibacterial activity against Staphylococcus epidermidis 12228 assessed as bacterial growth inhibition incubated for 16 hrs by CLSI based broth microdilution method; format: functional; procedure, shortened: as §2
Staphylococcus aureus [10] = test: Antibacterial activity against Staphylococcus aureus clinical isolate 147 assessed as bacterial growth inhibition incubated for 16 hrs by CLSI based broth microdilution method; format: functional
Staphylococcus aureus [11] = test: Antibacterial activity against Staphylococcus aureus clinical isolate 138 assessed as bacterial growth inhibition incubated for 16 hrs by CLSI based broth microdilution method; format: functional
Staphylococcus aureus [12] = test: Antibacterial activity against Staphylococcus aureus clinical isolate 156 assessed as bacterial growth inhibition incubated for 16 hrs by CLSI based broth microdilution method; format: functional
[13] = test system: Staphylococcus epidermidis; test: Antibacterial activity against Staphylococcus epidermidis clinical isolate CL-1 assessed as bacterial growth inhibition incubated for 16 hrs by CLSI based broth microdilution method; format: functional
Staphylococcus aureus [14] = test: Antibacterial activity against Staphylococcus aureus clinical isolate 129 assessed as bacterial growth inhibition incubated for 16 hrs by CLSI based broth microdilution method; format: functional
Staphylococcus aureus [15] = test: Antibacterial activity against methicillin-resistant Staphylococcus aureus clinical isolate 2 assessed as bacterial growth inhibition incubated for 16 hrs by CLSI based broth microdilution method; format: functional
Staphylococcus aureus [16] = test: Antibacterial activity against methicillin-resistant Staphylococcus aureus clinical isolate 1 assessed as bacterial growth inhibition incubated for 16 hrs by CLSI based broth microdilution method; format: functional

Row | SMILES | diameter of the inhibition zone (DIZ) (Staphylococcus aureus [1]) [cm2] | Activity [2] | MIC [3] [µM] | MIC (Staphylococcus aureus [4]) [µM] | CC50 at 48 h [5] [µM] | MIC (Staphylococcus aureus [6]) [µM] | MIC (Enterococcus) [µM] | MIC (Streptococcus pneumoniae) [µM] | hemolysis at 200 µM [7] [%] | MIC (Staphylococcus aureus [8]) [µM] | MIC (Enterococcus faecalis) [µM] | MIC [9] [µM] | MIC (Staphylococcus aureus [10]) [µM] | MIC (Staphylococcus aureus [11]) [µM] | MIC (Staphylococcus aureus [12]) [µM] | MIC [13] [µM] | MIC (Staphylococcus aureus [14]) [µM] | MIC (Staphylococcus aureus [15]) [µM] | MIC (Staphylococcus aureus [16]) [µM]
1 | O=[N+]([O-])c1ccc(CS(=O)(=O)Oc2c(Br)cc(Br)c3nc4c(C(F)(F)F)cc(C(F)(F)F)cc4nc23)cc1 | 2.57 | inactive | 0.78 (≈ 0.538 µg/mL) | 1.56 (≈ 1.08 µg/mL) | 2.9 | 1.56 (≈ 1.08 µg/mL) | 1.56 (≈ 1.08 µg/mL) | 0.2 (≈ 0.138 µg/mL) | 10.4 | 4.69 (≈ 3.23 µg/mL) | 0.78 (≈ 0.538 µg/mL) | 0.15 (≈ 0.103 µg/mL) |  |  |  |  |  |  | 
2 | O=S(=O)(Cc1ccccc1)Oc1c(Br)cc(Br)c2nc3ccccc3nc12 | 0 | inactive | > 100 | > 100 | > 100 | > 100 | > 100 | > 100 |  | > 100 | > 100 | > 100 | > 100 | > 100 | > 100 | > 100 | > 100 |  | 
3 | COc1cccc(OC)c1C(=O)N[C@@H]1C(=O)N2[C@@H]1SC(C)(C)[C@@H]2C(=O)O [METHICILLIN] |  |  |  |  |  |  |  |  |  |  |  |  | 6.25 (≈ 2.38 µg/mL) | 37.5 (≈ 14.3 µg/mL) | 25 (≈ 9.51 µg/mL) | 12.5 (≈ 4.76 µg/mL) | 37.5 (≈ 14.3 µg/mL) | > 100 | 37.5 (≈ 14.3 µg/mL)
4 | O=S(=O)(Cc1ccccc1)Oc1c(Br)cc(Br)c2nc3c(C(F)(F)F)cc(C(F)(F)F)cc3nc12 | 1.07 | inactive | 1.56 (≈ 1 µg/mL) | > 100 | 3.6 | > 100 | 0.78 (≈ 0.502 µg/mL) | 0.2 (≈ 0.129 µg/mL) |  | 18.8 (≈ 12.1 µg/mL) | 0.39 (≈ 0.251 µg/mL) | 0.15 (≈ 0.0966 µg/mL) |  |  |  |  |  |  | 
5 | NC[C@H]1O[C@H](O[C@H]2[C@H](O)[C@@H](O[C@H]3O[C@H](CO)[C@@H](O)[C@H](N)[C@H]3O)[C@H](N)C[C@@H]2N)[C@H](N)C[C@@H]1O [TOBRAMYCIN] |  |  |  |  |  |  |  |  |  |  |  |  | 6.25 (≈ 2.92 µg/mL) | 12.5 (≈ 5.84 µg/mL) | 12.5 (≈ 5.84 µg/mL) | 1.56 (≈ 0.729 µg/mL) | > 100 | 6.25 (≈ 2.92 µg/mL) | 6.25 (≈ 2.92 µg/mL)
6 | Oc1c(Br)cc(Br)c2nc3c(C(F)(F)F)cc(C(F)(F)F)cc3nc12 | 4.58 | Active | 0.05 (≈ 0.0245 µg/mL) | 0.1 (≈ 0.049 µg/mL) |  | 0.15 (≈ 0.0735 µg/mL) | 0.2 (≈ 0.098 µg/mL) | 0.1 (≈ 0.049 µg/mL) | 16.7 | 0.15 (≈ 0.0735 µg/mL) | 0.1 (≈ 0.049 µg/mL) | 0.1 (≈ 0.049 µg/mL) |  |  |  |  |  |  | 
7 | CC[C@H]1OC(=O)[C@H](C)[C@@H](O[C@H]2C[C@@](C)(OC)[C@@H](O)[C@H](C)O2)[C@H](C)[C@@H](O[C@@H]2O[C@H](C)C[C@H](N(C)C)[C@H]2O)[C@](C)(O)C[C@@H](C)C(=O)[C@H](C)[C@@H](O)[C@]1(C)O [ERYTHROMYCIN] |  |  |  |  |  |  |  |  |  |  |  |  | 37.5 (≈ 27.5 µg/mL) | > 100 | > 100 | > 100 | > 100 | 18.8 (≈ 13.8 µg/mL) | 100 (≈ 73.4 µg/mL)
8 | CN(C)[C@@H]1C(O)=C(C(N)=O)C(=O)[C@@]2(O)C(O)=C3C(=O)c4c(O)cccc4[C@@](C)(O)[C@H]3C[C@@H]12 [TETRACYCLINE] |  |  |  |  |  |  |  |  |  |  |  |  | 0.1 (≈ 0.0444 µg/mL) | 0.15 (≈ 0.0667 µg/mL) | 0.15 (≈ 0.0667 µg/mL) | 25 (≈ 11.1 µg/mL) | 0.1 (≈ 0.0444 µg/mL) | 0.1 (≈ 0.0444 µg/mL) | 0.1 (≈ 0.0444 µg/mL)
9 | Cc1cccc2nc3c(OS(=O)(=O)Cc4ccccc4)c(Br)c(Cl)c(Br)c3nc12 | 0 | inactive | > 100 | > 100 | 49.6 | > 100 | > 100 | > 100 |  | > 100 | > 100 | > 100 | > 100 | > 100 | > 100 | > 100 | > 100 |  | 
10 | CN[C@H](CC(C)C)C(=O)N[C@H]1C(=O)N[C@@H](CC(N)=O)C(=O)N[C@H]2C(=O)N[C@H]3C(=O)N[C@H](C(=O)N[C@H](C(=O)O)c4cc(O)cc(O)c4-c4cc3ccc4O)[C@H](O)c3ccc(c(Cl)c3)Oc3cc2cc(c3O[C@@H]2O[C@H](CO)[C@@H](O)[C@H](O)[C@H]2O[C@H]2C[C@](C)(N)[C@H](O)[C@H](C)O2)Oc2ccc(cc2Cl)[C@H]1O [VANCOMYCIN] |  |  | 0.59 (≈ 0.855 µg/mL) |  |  |  | > 100 | 0.59 (≈ 0.855 µg/mL) | < 1 | 0.3 (≈ 0.435 µg/mL) | 1.56 (≈ 2.26 µg/mL) | 1.56 (≈ 2.26 µg/mL) |  |  |  | 0.59 (≈ 0.855 µg/mL) |  |  | 
11 | O=S(=O)(Cc1ccccc1)Oc1c(Br)cc(Br)c2nc3cc(Cl)ccc3nc12 | 0 | inactive |  | 3.13 (≈ 1.7 µg/mL) | 30.3 | 2.35 (≈ 1.28 µg/mL) | > 100 | 1.56 (≈ 0.847 µg/mL) |  |  | > 100 | 3.13 (≈ 1.7 µg/mL) |  |  |  |  |  |  | 
12 | O=[N+]([O-])c1ccc(CS(=O)(=O)Oc2c(Br)cc(Br)c3nc4cc(Cl)ccc4nc23)cc1 | 0.66 | inactive | 0.39 (≈ 0.229 µg/mL) | 0.1 (≈ 0.0588 µg/mL) | 6.4 | 0.1 (≈ 0.0588 µg/mL) | 0.59 (≈ 0.347 µg/mL) | 0.15 (≈ 0.0881 µg/mL) | < 1 | 0.15 (≈ 0.0881 µg/mL) | 4.69 (≈ 2.76 µg/mL) | 0.15 (≈ 0.0881 µg/mL) |  |  |  |  |  |  | 
13 | Oc1c(Br)cc(Br)c2nc3cc(Cl)ccc3nc12 | 1.7 | Active |  | 0.1 (≈ 0.0388 µg/mL) |  | 0.075 (≈ 0.0291 µg/mL) |  | 0.3 (≈ 0.117 µg/mL) | < 1 | 0.15 (≈ 0.0583 µg/mL) |  | 0.3 (≈ 0.117 µg/mL) |  |  |  |  |  |  | 
